Laboratory results from ChEMBL document CHEMBL4043244, “Diverse amide analogs of sulindac for cancer treatment and prevention” (Bioorg Med Chem Lett, 2017).

Columns and labels:
REH = test: Growth inhibition of human REH cells after 72 hrs by CellTiter-Glo reagent based assay; assay type: functional, cell-based
MDA-MB-231 = test: Growth inhibition of human MDA-MB-231 cells after 72 hrs by CellTiter-Glo reagent based assay; assay type: functional; conditions: MDA-MB-231, 72 h
In short: (§1)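 Cancer cell lines (PC3 prostate, HT29 colorectal carcinoma, MDA-MB-231 breast) were screened by quantitative high-throughput screening in whole cells, and CC50 values were derived.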

697 = test: Growth inhibition of human 697 cells after 72 hrs by CellTiter-Glo reagent based assay; assay type: functional, cell-based
BJ = test: Growth inhibition of human BJ cells after 72 hrs by CellTiter-Glo reagent based assay; assay type: cell-based
In short: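 Normal human foreskin fibroblast (BJ) counter-screen for cytotoxicity, with drug tested at 10 μM.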

HT-29 = test: Growth inhibition of human HT-29 cells after 72 hrs by CellTiter-Glo reagent based assay; assay type: functional; conditions: HT-29, 72 h; in short: as §1
PC-3 = test: Growth inhibition of human PC3 cells after 72 hrs by CellTiter-Glo reagent based assay; assay type: functional; conditions: PC-3, 72 h; in short: as §1
[1] = Growth inhibition of mouse CPC300 cells after 72 hrs by CellTiter-Glo reagent based assay; assay type: functional, cell-based
[2] = Growth inhibition of human NALM16 cells after 72 hrs by CellTiter-Glo reagent based assay; assay type: functional, cell-based
Jurkat E6.1 = test: Growth inhibition of human Jurkat E6-1 cells after 72 hrs by CellTiter-Glo reagent based assay; assay type: functional, cell-based
Raji = test: Growth inhibition of human Raji cells after 72 hrs by CellTiter-Glo reagent based assay; assay type: functional, cell-based
[3] = Mus musculus, CPC300, 72 h, read-out: EC50
[4] = Homo sapiens, NALM16, 72 h, read-out: EC50
[5] = Homo sapiens, Raji, 72 h, read-out: EC50
[6] = Homo sapiens, REH, 72 h, read-out: EC50
[7] = Homo sapiens, 697, 72 h, read-out: EC50

Row | SMILES | CC50 (MDA-MB-231) [µM] | EC50 (BJ) [µM] | CC50 (HT-29) [µM] | CC50 (PC-3) [µM] | also measured
1 | CC1=C(CC(=O)NCCCN(C)C)c2cc(F)ccc2/C1=C\c1nc2ccccc2s1 | 1.93 | > 7.57 | 1.05 | 3.25 | EC50 (REH; reh): Not Active; EC50 697; 697: Not Active; EC50 [1, 3]: 65 µM; EC50 [2, 4]: 0.35 µM; EC50 (Jurkat E6.1; jurkat e6.1): Not Active; EC50 (Raji; raji): Not Active
2 | CSc1ccc(/C=C2/C(C)=C(CC(=O)N3CCN(CCCN(C)C)CC3)c3cc(F)ccc32)cc1 | 3.77 | > 7.57 | 1.69 | 4.28 | EC50 (REH; reh): Not Active; EC50 697; 697: Not Active; EC50 ([1]; cpc300): Not Active; EC50 (Jurkat E6.1; jurkat e6.1): Not Active; EC50 (Raji; [5]): 76 µM
3 | CC1=C(CC(=O)N2CCN(c3ccncc3)CC2)c2cc(F)ccc2/C1=C\c1nc2ccccc2s1 | 7.71 | > 7.57 | 5.25 | 12.3 | EC50 (REH; reh): Not Active; EC50 697; 697: Not Active; EC50 [1, 3]: 72 µM; EC50 ([2]; nalm16): Not Active; EC50 (Jurkat E6.1; jurkat e6.1): Not Active; EC50 (Raji; raji): Not Active
4 | CC1=C(CC(=O)NCc2ccccc2)c2cc(F)ccc2/C1=C\c1ccc([S+](C)[O-])cc1 (centres undefined) | 0.78 | > 7.57 | 0.5 | 2.64 | EC50 (REH; [6]): 3.3 µM; EC50 697; [7]: 4.1 µM; EC50 [1, 3]: 120 µM; EC50 [2, 4]: 1.3 µM; EC50 (Jurkat E6.1; Homo sapiens, Jurkat E6.1, 72 h, read-out: EC50): 1.3 µM; EC50 (Raji; [5]): 2.6 µM
5 | CCN(CC)CCCNC(=O)CC1=C(C)/C(=C/c2ccc(SC)cc2)c2ccc(F)cc21 | 3.19 | > 7.57 | 1.53 | 4.33 | EC50 (REH; reh): Not Active; EC50 697; 697: Not Active; EC50 ([1]; cpc300): Not Active; EC50 (Jurkat E6.1; jurkat e6.1): Not Active; EC50 (Raji; [5]): 21 µM
6 | COc1cc(/C=C2/C(C)=C(CC(=O)N3CCN(c4ccncc4)CC3)c3cc(F)ccc32)cc(OC)c1OC | 6.5 | > 7.57 | 2.79 | 5.45 | EC50 (REH; [6]): 27 µM; EC50 697; 697: Not Active; EC50 ([1]; cpc300): Not Active; EC50 ([2]; nalm16): Not Active; EC50 (Jurkat E6.1; jurkat e6.1): Not Active; EC50 (Raji; raji): Not Active
7 | CC1=C(CC(=O)NCCN2CCCC2)c2cc(F)ccc2/C1=C\c1nc2ccccc2s1 | 3.56 | > 7.57 | 1.21 | 4.94 | EC50 (REH; [6]): 18 µM; EC50 697; 697: Not Active; EC50 ([1]; cpc300): Not Active; EC50 ([2]; nalm16): Not Active; EC50 (Jurkat E6.1; jurkat e6.1): Not Active; EC50 (Raji; [5]): 47 µM
8 | CC1=C(CC(=O)N2CCN(CCCN(C)C)CC2)c2cc(F)ccc2/C1=C\c1nc2ccccc2s1 | 2.9 | > 7.57 | 1.62 | 4.21 | EC50 (REH; reh): Not Active; EC50 697; 697: Not Active; EC50 ([1]; cpc300): Not Active; EC50 [2, 4]: 0.097 µM; EC50 (Jurkat E6.1; jurkat e6.1): Not Active; EC50 (Raji; raji): Not Active
9 | CC1=C(CC(=O)N(C)CCN(C)C)c2cc(F)ccc2/C1=C\c1nc2ccccc2s1 | 3.8 | > 7.57 | 2.02 | 5.88 | EC50 (REH; reh): Not Active; EC50 697; 697: Not Active; EC50 ([1]; cpc300): Not Active; EC50 [2, 4]: 0.3 µM; EC50 (Jurkat E6.1; jurkat e6.1): Not Active; EC50 (Raji; raji): Not Active
10 | CC1=C(CC(=O)N2CCC(N3CCCCC3)CC2)c2cc(F)ccc2/C1=C\c1ccc([S+](C)[O-])cc1 (centres undefined) | > 50 | – | > 50 | > 50 | –
11 | CCNCCCN(CC)C(=O)CC1=C(C)/C(=C/c2ccc([S+](C)[O-])cc2)c2ccc(F)cc21 (centres undefined) | > 50 | – | 17.5 | > 50 | –
12 | COc1cc(/C=C2/C(C)=C(CC(=O)NCCN3CCCCC3)c3cc(F)ccc32)cc(OC)c1OC | 10.4 | – | 4.18 | 9.62 | –
13 | CCN1CCC[C@H]1CNC(=O)CC1=C(C)/C(=C/c2nc3ccccc3s2)c2ccc(F)cc21 | 5.58 | – | 1.66 | 7.72 | –
14 | CSc1ccc(/C=C2/C(C)=C(CC(=O)N(C)CCN(C)S(C)(=O)=O)c3cc(F)ccc32)cc1 | 11.6 | – | 4.04 | 15.5 | –
15 | CC1=C(CC(=O)N(C)CCN(C)S(=O)(=O)c2ccc(C)cc2)c2cc(F)ccc2/C1=C\c1ccc([S+](C)[O-])cc1 (centres undefined) | 17.8 | – | 6.18 | 11 | –
16 | CNCCCN(C)C(=O)CC1=C(C)/C(=C/c2ccc(SC)cc2)c2ccc(F)cc21 | 7.66 | – | 2.9 | 7.65 | –
17 | CSc1ccc(/C=C2/C(C)=C(CC(=O)N3CCCN(C)CC3)c3cc(F)ccc32)cc1 | 7.21 | > 7.57 | 2.94 | 7.35 | EC50 (REH; reh): Not Active; EC50 697; 697: Not Active; EC50 ([1]; cpc300): Not Active; EC50 [2, 4]: 0.49 µM; EC50 (Jurkat E6.1; jurkat e6.1): Not Active
18 | CNCCN(C)C(=O)CC1=C(C)/C(=C/c2ccc(SC)cc2)c2ccc(F)cc21 | 5.84 | – | 2.8 | 6.75 | –
19 | CSc1ccc(/C=C2/C(C)=C(CC(=O)N(C)CCN(C)S(=O)(=O)c3cccc4c(N(C)C)cccc34)c3cc(F)ccc32)cc1 | > 50 | – | > 50 | > 50 | –
20 | CCN(CC)CCNC(=O)CC1=C(C)/C(=C/c2ccc([S+](C)[O-])cc2)c2ccc(F)cc21 (centres undefined) | > 50 | – | 19.8 | > 50 | –

Row | SMILES | CC50 (MDA-MB-231) [µM] | EC50 (BJ) [µM] | CC50 (HT-29) [µM] | CC50 (PC-3) [µM] | also measured
21 | CSc1ccc(/C=C2/C(C)=C(CC(=O)NCc3ccco3)c3cc(F)ccc32)cc1 | 3.4 | – | 2.08 | 13 | –
22 | CCNCCN(CC)C(=O)CC1=C(C)/C(=C/c2ccc([S+](C)[O-])cc2)c2ccc(F)cc21 (centres undefined) | > 50 | – | 18.2 | > 50 | –
23 | COC(=O)[C@H](C)NC(=O)CC1=C(C)/C(=C/c2ccc(SC)cc2)c2ccc(F)cc21 | 38.9 | – | 23.9 | > 50 | –
24 | CNCCN(C)C(=O)CC1=C(C)/C(=C/c2cc(OC)c(OC)c(OC)c2)c2ccc(F)cc21 | 17 | – | 8.05 | 23.1 | –
25 | CSc1ccc(/C=C2/C(C)=C(CC(=O)N3CCC[C@H]3CN3CCCC3)c3cc(F)ccc32)cc1 | 4.16 | > 7.57 | 1.55 | 5.1 | EC50 (REH; reh): Not Active; EC50 697; 697: Not Active; EC50 ([1]; cpc300): Not Active; EC50 (Jurkat E6.1; jurkat e6.1): Not Active; EC50 (Raji; [5]): 76 µM
26 | CC1=C(CC(=O)N2CCN(CCCN(C)C)CC2)c2cc(F)ccc2/C1=C\c1ccc([S+](C)[O-])cc1 (centres undefined) | 46.2 | – | 23.8 | > 50 | –
27 | CSc1ccc(/C=C2/C(C)=C(CC(=O)N(C)CCN(C)C(=O)[C@@H](N)C(C)C)c3cc(F)ccc32)cc1 | 7.33 | – | 3.72 | 7.08 | –
28 | CSc1ccc(/C=C2/C(C)=C(CC(=O)N(C)CCN(C)S(=O)(=O)c3ccc(C)cc3)c3cc(F)ccc32)cc1 | > 50 | – | 12.9 | > 50 | –
29 | CNCCN(C)C(=O)CC1=C(C)/C(=C/c2ccc([S+](C)[O-])cc2)c2ccc(F)cc21 (centres undefined) | > 50 | – | 34.5 | > 50 | –
30 | CCN(CCN(C)C)C(=O)CC1=C(C)/C(=C/c2ccc(SC)cc2)c2ccc(F)cc21 | 3.96 | – | 1.36 | 5.07 | –
31 | CC1=C(CC(=O)N2CCN(c3ccncc3)CC2)c2cc(F)ccc2/C1=C\c1ccc([S+](C)[O-])cc1 (centres undefined) | 22.7 | – | 9.2 | 21.9 | –
32 | CCN(CC)CCN(CC)C(=O)CC1=C(C)/C(=C/c2ccc(SC)cc2)c2ccc(F)cc21 | 5.22 | – | 1.83 | 6.21 | –
33 | CSc1ccc(/C=C2/C(C)=C(CC(=O)NCc3cccnc3)c3cc(F)ccc32)cc1 | 7.36 | – | 4.83 | 18.5 | –
34 | CC1=C(CC(=O)N(CCCNC(C)C)C(C)C)c2cc(F)ccc2/C1=C\c1ccc([S+](C)[O-])cc1 (centres undefined) | > 50 | – | 16.3 | 48.3 | –
35 | CCN(CC)CCCNC(=O)CC1=C(C)/C(=C/c2ccc([S+](C)[O-])cc2)c2ccc(F)cc21 (centres undefined) | > 50 | – | 27.1 | > 50 | –
36 | CSc1ccc(/C=C2/C(C)=C(CC(=O)NCCC(C)C)c3cc(F)ccc32)cc1 | > 50 | – | > 50 | > 50 | –
37 | COc1cc(/C=C2/C(C)=C(CC(=O)N(C)CCN(C)C(=O)[C@@H](N)C(C)C)c3cc(F)ccc32)cc(OC)c1OC | 18.8 | > 7.57 | 10.7 | 17.7 | EC50 697; [7]: 0.96 µM; EC50 ([1]; cpc300): Not Active; EC50 ([2]; nalm16): Not Active; EC50 (Jurkat E6.1; jurkat e6.1): Not Active; EC50 (Raji; raji): Not Active
38 | CSc1ccc(/C=C2/C(C)=C(CC(=O)NN3CCN(C)CC3)c3cc(F)ccc32)cc1 | 4.1 | – | 1.64 | 4.45 | –
39 | CC1=C(CC(=O)NCc2ccco2)c2cc(F)ccc2/C1=C\c1nc2ccccc2s1 | 6.7 | – | 5.48 | 26.4 | –
40 | COc1cc(/C=C2/C(C)=C(CC(=O)NCCN3CCCC3)c3cc(F)ccc32)cc(OC)c1OC | 41.1 | – | 13.4 | 46.5 | –
